Data set [1] relates to Neutrophil. The data set is described as follows: Anti-inflammatory activity in human neutrophils assessed as inhibition of fMLF/CB-induced superoxide anion generation preincubated for 5 mins followed by CB stimulation for 3 mins and subsequent fMLF stimulation for 10 mins by spectrophotometric method. It counts as functional, cell-based. In a few lines:
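Same neutrophil preparation. Cells at 3 × 10^5/mL with 0.5 mg/mL ferricytochrome c and 1 mM Ca2+, 2 min at 37 °C, then compound or DMSO 5 min, CB 1 μg/mL 3 min, fMLF 100 nM 10 min. SOD-inhibitable cytochrome c reduction read continuously at 550 nm with stirring. Means ± SEM, n = 3−5.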

Data set [2] concerns Neutrophil. Briefly: Anti-inflammatory activity in human neutrophils assessed as inhibition of fMLF/CB-induced elastase release by measuring degranulation of azurophilic granules using MeOSuc-Ala-Ala-ProVal-p-nitroanilide as substrate preincubated for 5 mins followed by CB/fMLF stimulation. It counts as functional, cell-based. The procedure, abridged: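 Neutrophils from human blood (dextran sedimentation, Ficoll-Hypaque, hypotonic lysis of red cells; >98% viable by trypan blue) held in Ca2+-free HBSS pH 7.4 at 4 °C. Cells at 3 × 10^5/mL with 100 μM substrate, 2 min at 37 °C, compound 5 min, then fMLF 100 nM/CB 0.5 μg/mL. A405 followed continuously. Expressed as % of drug-free fMLF/CB control; three repeats.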

Data set [3] concerns Neutrophil. The data set is described as follows: Proinflammatory activity in human neutrophils assessed as superoxide anion generation at 10 uM incubated for 5 mins by spectrophotometric method relative to control. Type of data set: ADME, cell-based. The procedure, abridged: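 Neutrophils at 3 × 10^5/mL in Ca2+-free HBSS pH 7.4, supplemented with 0.5 mg/mL ferricytochrome c and 1 mM Ca2+. Equilibrated 2 min at 37 °C, then exposed to compound at 10 μM for 5 min without fMLF/CB. SOD-inhibitable cytochrome c reduction followed continuously at 550 nm with stirring; expressed versus fMLF/CB-activated response as 100%. Means ± SEM, n = 3−5.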

A further data set concerns HepG2. Briefly: Cytotoxicity against human HepG2 cells assessed as reduction in cell viability after 72 hrs by MTT assay. It counts as functional, cell-based. To be noted: HepG2, 72 h. In general terms: Formazan colour is commonly taken as a measure of viable cells.
The next data set deals with A549. Briefly: Cytotoxicity against human A549 cells assessed as reduction in cell viability after 72 hrs by MTT assay. It counts as functional, cell-based. Conditions: A549, 72 h.
For data set [4], the system named is Neutrophil. Briefly: Proinflammatory activity in human neutrophils assessed as elastase release by measuring degranulation of azurophilic granules using MeOSuc-Ala-Ala-ProVal-p-nitroanilide as substrate incubated for 5 mins relative to control. It counts as cell-based. The procedure, abridged:
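Neutrophils isolated from human blood by dextran sedimentation, Ficoll-Hypaque centrifugation and hypotonic erythrocyte lysis, >98% viable by trypan blue, held in Ca2+-free HBSS pH 7.4 at 4 °C. Cells at 3 × 10^5/mL with 100 μM substrate, equilibrated 2 min at 37 °C, then compound at 10 μM for 5 min without fMLF/CB. A405 monitored continuously; expressed versus fMLF/CB-stimulated release taken as 100%.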

Data set [5] relates to Neutrophil. The data set is described as follows: Proinflammatory activity in human neutrophils assessed as superoxide anion generation at 10 uM preincubated for 5 mins followed by CB addition measured after 3 mins by spectrophotometric method relative to control. Type of data set: ADME, cell-based. Conditions: 0.05 h. The procedure, abridged:
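Cytochrome c reduction at 550 nm as above (0.5 mg/mL ferricytochrome c, 1 mM Ca2+, 37 °C, 3 × 10^5 neutrophils/mL). Compound 10 μM given without fMLF/CB stimulation, or with CB only. Expressed relative to the fMLF/CB response taken as 100%. Means ± SEM, n = 3−5.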

Each structure is given as a SMILES string.

Turning to `O=c1cc(N2CCOCC2)oc2c(-c3ccccc3)cccc12` [LY-294002], the IC50 in the data set with Neutrophil [1] came out at 1.8 µM; with Neutrophil [2] it was 3.3 µM.

Turning to `CC(=O)O[C@@]12[C@H](OC(=O)/C=C/C=C/C=O)[C@@H](C)[C@@]3(O)[C@@H](C=C(CO)C[C@]4(O)C(=O)C(C)=C[C@@H]34)[C@@H]1C2(C)C`, the Activity with Neutrophil [3] is on record as 106.1%. The results for the IC50 with HepG2, in the data set on Neutrophil [2] and in the data set with A549 were > 10 µM, 2.7 µM and > 10 µM, respectively.

Consider `CCCCCCC[C@H](O)[C@@H](O)/C=C/C=C/C(=O)O[C@@H]1[C@@H](C)[C@@]2(O)[C@@H](C=C(CO)C[C@]3(O)C(=O)C(C)=C[C@@H]23)[C@@H]2C(C)(C)[C@]12OC(C)=O`, for which the Activity came out at 107.1% in the data set on Neutrophil [3] and 9.2% in the data set with Neutrophil [4]. Further, the IC50 with HepG2 and with A549 was > 10 µM throughout.

`CCCCCCCCCC(=O)O[C@@]12C[C@@H](C)[C@@]3(O)[C@@H](C=C(CO)C[C@]4(O)C(=O)C(C)=C[C@@H]34)[C@@H]1C2(C)C`: the Activity in the data set with Neutrophil [3] turned out to be 95.3%. Also, the values for the IC50 in the data set on HepG2, in the data set with Neutrophil [2] and with A549 were > 10 µM, 0.8 µM and > 10 µM, respectively.

In the case of `CCCCCCCC/C=C\CCCCCCCC(=O)OCC1=C[C@H]2[C@@H]3C(C)(C)[C@]3(OC(C)=O)C[C@@H](C)[C@]2(O)[C@@H]2C=C(C)C(=O)[C@@]2(O)C1`, the Activity in the data set on Neutrophil [3] stood at 18.1%. The IC50 with HepG2, in the data set on Neutrophil [2] and in the data set on A549 was > 10 µM throughout.

For the compound `CCCCCCCCCCCCCC(=O)O[C@@H]1[C@@H](C)[C@@]2(O)[C@@H](C=C(CO)C[C@]3(O)C(=O)C(C)=C[C@@H]23)[C@@H]2C(C)(C)[C@]12OC(C)=O` [PHORBOL MYRISTATE ACETATE], the Activity came to 102.7% in the data set with Neutrophil [3] and 44.2% in the data set on Neutrophil [4].

On to `CCCCCCCC/C=C\CCCCCCCC(=O)OCC(CO)OC(=O)CCCCCCCCCCCCCCC` (stereo unspecified), for which the IC50 with HepG2, with Neutrophil [2] and with A549 was > 10 µM each time. For the same compound, the Activity in the data set with Neutrophil [5] is recorded as 74.5%.

As to `CCCCCCC[C@@H](O)[C@@H](O)/C=C/C=C/C(=O)O[C@@H]1[C@@H](C)[C@@]2(O)[C@@H](C=C(CO)C[C@]3(O)C(=O)C(C)=C[C@@H]23)[C@@H]2C(C)(C)[C@]12OC(C)=O`, the figures for the Activity in the data set on Neutrophil [3] and with Neutrophil [4] were 106% and 10.5%, respectively. For the same compound, the IC50 in the data set with HepG2 and in the data set with A549 was > 10 µM throughout.

On to `CCCCCCCC(=O)O[C@@]12C[C@@H](C)[C@@]3(O)[C@@H](C=C(CO)C[C@]4(O)C(=O)C(C)=C[C@@H]34)[C@@H]1C2(C)C`, for which the Activity in the data set on Neutrophil [3] was 109.6%. The IC50 was > 10 µM in the data set with HepG2, 2.1 µM in the data set on Neutrophil [2] and > 10 µM in the data set with A549.

With `CCCCCCCC/C=C\CCCCCCCC(=O)OCC(O)COC(=O)CCCCCCC/C=C\CCCCCCCC`, the IC50 in the data set with HepG2, in the data set on Neutrophil [1], in the data set with Neutrophil [2] and with A549 was > 10 µM throughout.

The term IC50 denotes the concentration that gives 50% inhibition.

Values taken from ChEMBL document CHEMBL4118039, “Inflammation Modulatory Phorbol Esters from the Seeds of Aquilaria malaccensis” (J Nat Prod, 2017).
